Assay results as given in ChEMBL document CHEMBL1142312, “Anti-Plasmodium activity of tetrazolium salts” (Bioorg Med Chem, 2008).

Legend:
[1] = Ratio of IC50 for CHO cells to IC50 for Plasmodium falciparum; assay type: functional
[2] = Toxicity in CHO cells; assay type: cell-based, Cricetulus griseus; details: Chinese hamster (Cricetulus griseus), CHO cells
Outline: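 CHO cells grown to 50% confluency in RPMI-1640 with 10% fetal calf serum, 25 mM Hepes and gentamicin. Serial dilutions made from a 10 mg/mL DMSO stock; DMSO-only controls. After 48 h, MTT (10 mg/mL in medium) added for 1 h, then DMSO added and absorbance read at 650 nm. IC50 by non-linear regression of dose–response; mean ± SE of four determinations.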

[3] = test system: Plasmodium falciparum; assay: Antimalarial activity against Plasmodium falciparum in LDH reporter assay; assay type: functional, organism-based; details: Plasmodium falciparum
Outline: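 P. falciparum line ItG cultured in O+ human erythrocytes in RPMI-1640 with 10% human serum and 50 μM hypoxanthine. Twofold serial dilutions from 10 mg/mL DMSO stock, 2% hematocrit, 2% parasitemia. Incubated 72 h at 37 °C under 95% N2/3% CO2/2% O2. Parasite LDH assay read at 650 nm after 1 h. IC50 by non-linear regression, mean ± SE of four determinations.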

Row | SMILES | IC50 [3] [µM] | Ratio IC50 [1] | IC50 [2] [µM]
1 | COc1cc(-c2nn(-c3ccccc3)[n+](-c3ccc(Cl)cc3)n2)ccc1OCc1ccccc1.[Cl-] | 3.8 | 8.4 | 32
2 | COc1cc(-c2nn(-c3ccccc3)[n+](-c3cccc(F)c3)n2)ccc1OCc1ccccc1.[Cl-] | 3.2 | 2 | 6.5
3 | COc1ccc(-c2nn(-c3ccccc3)[n+](-c3ccc([N+](=O)[O-])cc3)n2)cc1.[Cl-] | 3.7 | 1.6 | 6
4 | O=[N+]([O-])c1ccc(-n2nc(-c3ccccc3)n[n+]2-c2ccc(I)cc2)cc1.[Cl-] [IODONITROTETRAZOLIUM CHLORIDE] | 81 | 0.6 | 49
5 | O=[N+]([O-])c1ccc(-[n+]2nc(-c3ccc(Br)cc3)nn2-c2ccccc2)cc1.[Cl-] | 10 | 0.7 | 7
6 | COc1ccc(-n2nc(-c3ccc(-c4ccccc4)cc3)n[n+]2-c2ccc(F)cc2)cc1.[Cl-] | 1.7 | 11.2 | 19
7 | [Cl-].c1ccc(-c2ccc(-n3nc(-c4cccc5ccccc45)n[n+]3-c3ccccc3)cc2)cc1 | 2.9 | 3.1 | 9
8 | O=[N+]([O-])c1ccc(-[n+]2nc(-c3ccc(OCc4ccccc4)cc3)nn2-c2ccccc2)cc1.[Cl-] | 9 | 0.5 | 4.4
9 | Fc1cccc(-[n+]2nc(-c3ccccc3)nn2-c2ccccc2)c1.[Cl-] | 2.2 | 16.4 | 36
10 | CC(C)c1nn(-c2ccccc2)[n+](-c2ccccc2)n1.[Br-] | 102 | 3.7 | 377
11 | CCCCCCc1nn(-c2ccccc2)[n+](-c2ccccc2)n1.[Br-] | 3.4 | 6.2 | 21
12 | CCCCCCCCCCCOc1ccc(-c2nn(-c3ccccc3)[n+](-c3ccccc3)n2)cc1.[Cl-] | 4 | 0.1 | 0.4
13 | Clc1cccc(-n2nc(-c3ccc(OCc4ccccc4)cc3)n[n+]2-c2cccc(Cl)c2)c1.[Cl-] | 1.3 | 16.2 | 21
14 | COc1cc(-c2nn(-c3ccccc3)[n+](-c3ccccc3F)n2)ccc1OCc1ccccc1.[Cl-] | 2.2 | 1.2 | 2.7
15 | O=[N+]([O-])c1ccc(-c2nn(-c3ccccc3)[n+](-c3ccccc3)n2)cc1.[Cl-] | 14 | 2.2 | 31
16 | COc1cc(-c2ccc(-n3nc(-c4ccccc4)n[n+]3-c3ccccc3)c(OC)c2)ccc1-n1nc(-c2ccccc2)n[n+]1-c1ccccc1 [TETRAZOLIUM BLUE CHLORIDE] | 3.8 | – | > 100
17 | COc1cc(-c2ccc(-n3nc(-c4ccc([N+](=O)[O-])cc4)n[n+]3-c3ccc([N+](=O)[O-])cc3)c(OC)c2)ccc1-n1nc(-c2ccc([N+](=O)[O-])cc2)n[n+]1-c1ccc([N+](=O)[O-])cc1 | – | – | 1.3

Further compounds by falling IC50 [3], results first:

Row | IC50 [3] [µM] | SMILES | Ratio IC50 [1] | IC50 [2] [µM]
18 | 0.83 | Fc1ccc(-[n+]2nc(-c3cccc4ccccc34)nn2-c2ccccc2)cc1.[Cl-] | 38.6 | 32
19 | 0.81 | Fc1ccc(-[n+]2nc(-c3ccc(-c4ccccc4)cc3)nn2-c2ccccc2)cc1.[Cl-] | 5.1 | 4.1
20 | 0.8 | COc1ccc(-n2nc(-c3ccccc3)n[n+]2-c2ccccc2)cc1.[Cl-] | 8.1 | 6.5
21 | 0.69 | COc1cc(-c2nn(-c3ccccc3)[n+](-c3cccc(Cl)c3)n2)ccc1OCc1ccccc1.[Cl-] | 11.6 | 8
22 | 0.6 | Brc1cccc(-[n+]2nc(-c3ccccc3)nn2-c2ccccc2)c1.[Cl-] | 10.7 | 6.4
23 | 0.5 | Clc1cccc(-n2nc(-c3ccccc3)n[n+]2-c2cccc(Cl)c2)c1.[Cl-] | 72 | 36
24 | 0.47 | Fc1ccc(-[n+]2nc(-c3ccc(OCc4ccccc4)cc3)nn2-c2ccccc2)cc1.[Cl-] | 34 | 16
25 | 0.46 | Clc1cccc(-c2nn(-c3ccccc3)[n+](-c3ccccc3)n2)c1.[Cl-] | 93.5 | 43
26 | 0.43 | COc1ccc(-[n+]2nc(-c3ccc(-c4ccccc4)cc3)nn2-c2ccccc2)cc1.[Cl-] | 44.2 | 19
27 | 0.42 | Fc1cccc(-[n+]2nc(-c3ccc(OCc4ccccc4)cc3)nn2-c2ccccc2)c1.[Cl-] | 10.2 | 4.3
28 | 0.41 | Clc1cccc(-c2nn(-c3ccc(OCc4ccccc4)cc3)[n+](-c3ccccc3)n2)c1.[Cl-] | 92.7 | 38
29 | 0.41 | Clc1ccc(-[n+]2nc(-c3ccc(-c4ccccc4)cc3)nn2-c2ccccc2)cc1.[Cl-] | 39 | 16
30 | 0.4 | Brc1cccc(-[n+]2nc(-c3ccc(OCc4ccccc4)cc3)nn2-c2ccccc2)c1.[Cl-] | 20.3 | 8.1
31 | 0.39 | Fc1ccccc1-[n+]1nc(-c2ccccc2)nn1-c1ccccc1.[Cl-] | 112.8 | 44
32 | 0.36 | Fc1ccccc1-[n+]1nc(-c2ccc(-c3ccccc3)cc2)nn1-c1ccccc1.[Cl-] | 22.2 | 8
33 | 0.35 | [Cl-].[Cl-].c1ccc(-c2nn(-c3ccccc3)[n+](-c3ccc(-c4ccc(-[n+]5nc(-c6ccccc6)nn5-c5ccccc5)cc4)cc3)n2)cc1 [NEOTETRAZOLIUM CHLORIDE] | 31.4 | 11
34 | 0.32 | COc1ccc(-n2nc(-c3ccc(OCc4ccccc4)cc3)n[n+]2-c2ccccc2)cc1.[Cl-] | 28.1 | 9
35 | 0.261 | [Cl-].c1ccc(COc2ccc(-n3nc(-c4ccc(-c5ccccc5)cc4)n[n+]3-c3ccccc3)cc2)cc1 | 6.5 | 1.7
36 | 0.26 | Fc1cccc(-[n+]2nc(-c3ccc(-c4ccccc4)cc3)nn2-c2ccccc2)c1.[Cl-] | 18.8 | 4.9
37 | 0.23 | [Cl-].c1ccc(COc2ccc(-c3nn(-c4ccc(OCc5ccccc5)cc4)[n+](-c4ccccc4)n3)cc2)cc1 | 4.2 | 0.96
38 | 0.15 | [Cl-].c1ccc(-c2nn(-c3ccccc3)[n+](-c3cccc4ccccc34)n2)cc1 [TETRAZOLIUM VIOLET] | 100 | 15
39 | 0.14 | Fc1ccccc1-[n+]1nc(-c2ccc(OCc3ccccc3)cc2)nn1-c1ccccc1.[Cl-] | 57.1 | 8
40 | 0.115 | Clc1cccc(-[n+]2nc(-c3ccc(-c4ccccc4)cc3)nn2-c2ccccc2)c1.[Cl-] | 87 | 10
41 | 0.103 | [Cl-].c1ccc(COc2ccc(-c3nn(-c4ccccc4)[n+](-c4ccccc4)n3)cc2)cc1 | 40.8 | 4.2
42 | 0.1 | Clc1cccc(-[n+]2nc(-c3ccccc3)nn2-c2ccc(OCc3ccccc3)cc2)c1.[Cl-] | 140 | 14
